This note sets out measurements from ChEMBL document CHEMBL4152234, “Aminobenzothiazole derivatives stabilize the thermolabile p53 cancer mutant Y220C and show anticancer activity in p53-Y220C cell lines” (Eur J Med Chem, 2018).

Each structure is given as a SMILES string. Active and inactive are the calls of the source. No cut-off for these calls is given here.

The nature of data set [1]: Solubility of the compound in water. The format is physicochemical. The conditions noted are these: buffer.
For data set [2], the system named is Huh-7. The data set can be described thus: Antiproliferative activity against p53 Y220C mutant knockout human HuH7 cells up to 120 uM after 72 hrs by CellTiter-Glo assay. The format is functional, cell-based. (In general: ATP-based viability assays read luminescence as a measure of living cells.)
The target of data set [3] is T1, Cellular tumor antigen p53 (Homo sapiens, UniProt P04637, Y220C). The data set can be described thus: Binding affinity to N-terminal His6-tagged p53 DNA binding domain Y220C mutant (94 to 312 residues) (unknown origin) expressed in Escherichia coli C41 by ITC.
The test system of data set [4] is Cellular tumor antigen p53 (Homo sapiens), P04637 [Y220C]. The data set can be described thus: Binding affinity to p53 Y220C mutant (unknown origin) assessed as change in melting temperature at 250 uM.
Data set [5] addresses T1, Cellular tumor antigen p53. The data set can be described thus: Binding affinity to p53 Y220C mutant (unknown origin).
Data set [6] relates to Cellular tumor antigen p53 (Homo sapiens), P04637 [Y220C]. The data set can be described thus: Binding affinity to p53 Y220C mutant (unknown origin) assessed as change in melting temperature.
For data set [7] the test system is unchanged. In words: Binding affinity to p53 Y220C mutant (unknown origin) assessed as change in melting temperature at 1 mM.
Data set [8] has as its system Huh-7. In words: Antiproliferative activity against human HuH7 cells harboring p53 Y220C mutant after 72 hrs by CellTiter-Glo assay. Format: functional, cell-based. The conditions noted are these: Huh-7, 72 h. The procedure, abridged:
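Cells were exposed to compound for 72 h and viability read by CellTiter-Fluor or CellTiter-Glo 2.0. Quadruplicate technical replicates, normalized to blank (viability = 1) and no-cell (viability = 0) controls. Confirmed in at least 2 independent biological replicates. IC50 derived from the dose-response data.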

Turning to `CN(C)CCNC(=O)c1cc(I)c(-n2cccc2)c(I)c1O`, in data set [1], the solubility entry is on record as “Insoluble”. On to `CCN(CC)c1nc2c(C(=O)OC)c(O)c(I)c(-n3cccc3)c2s1`, for which the solubility result in data set [1] is “Insoluble”.

For `CCN(CC)c1nc2c(C(=O)O)c(O)c(I)c(-n3cccc3)c2s1`, in data set [2], the result was inactive. For the compound `O=C(O)c1cc(I)c(-n2cccc2)c(I)c1O`, the Kd in data set [3] and in data set [5] was 21 µM throughout. For the same compound, the ΔTm – broadly, the shift of the melting midpoint relative to a reference – in data set [4] was found to be 1.8 °C. Besides, the solubility result in data set [1] was “Soluble”.

For `COC(=O)c1cc(I)c(-n2cccc2)c(I)c1O`, the solubility result in data set [1] is “Insoluble”. On the same count and under the same terms, in the case of `CNC(=O)c1cc(I)c(-n2cccc2)c(I)c1O` it was “Insoluble”. Consider `CCN(CC)C1CCN(Cc2cc(C#CCNc3ccccc3)cc(I)c2O)CC1`, for which, in data set [6], the ΔTm worked out at 4 °C. In the case of `O=C(O)c1cc(I)cc(I)c1O`, in data set [7], the thermal shift (ΔTm) stood at 0.6 °C. In addition, in data set [5], the Kd (in general, the concentration at which binding is half-saturated) is 820 µM. The solubility result in data set [1] was “Soluble”.

Consider `CCCSc1cc(C(=O)O)c(O)c(I)c1-n1cccc1`, for which 150 µM corresponded to half-maximal inhibition in data set [8] (IC50).
